Laboratory results: ChEMBL document CHEMBL1122008, “Lipophilic 5'-(alkyl phosphate) esters of 1-beta-D-arabinofuranosylcytosine and its N4-acyl and 2,2'-anhydro-3'-O-acyl derivatives as potential prodrugs” (1982)
pIC50: −log10 of the molar value.

Tests used:
Format in all cases: functional
[1] = test system: Mus musculus; experiment: Antitumor activity against L1210 leukemia in mice (Average 7-day weight change (%)) at the dose of 640 mg/kg
In short: (§1)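 Male B6D2F1J mice, groups of five to nine, inoculated ip with 10^5 L1210 cells on day 0. Drug treatment started day 1 on qd×5 or q4d(2,6) schedule. Vehicles: ara-C in sterile water; the n-butyl phosphate ester in 0.05 M pH 7.4 potassium phosphate buffer; others as suspensions in 0.4% Tween 80/0.5% low-density CMC/0.9% benzyl alcohol/0.9% saline. Mice weighed days 1 and 7; 7-day weight change given as g/mouse and %.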

[2] = test system: Mus musculus; experiment: Antitumor activity against L1210/ara-C leukemia in mice (Average 7-day weight change) at the dose of 640 mg/kg
In short: (§2)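 Male B6D2F1J mice, groups of 5–9, inoculated ip with 10^5 L1210/ara-C cells on day 0. Dosing began day 1 on a qd×5 or q4d(2,6) schedule. Ara-C was given in sterile water, the n-butyl phosphate ester in 0.05 M pH 7.4 potassium phosphate buffer, and others as suspensions in 0.4% Tween 80/0.5% CMC/0.9% benzyl alcohol/0.9% saline. Mice were weighed on days 1 and 7; 7-day change given in g and %.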

[3] = test system: Mus musculus; experiment: Antitumor activity against L1210/ara-C leukemia in mice (Percent increase in life span.) at the dose of 640 mg/kg
In short: (§3)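 Same protocol as the L1210 assay, but with 10^5 kinase-deficient L1210/ara-C cells inoculated ip into male B6D2F1J mice (groups of 5–9) on day 0. Treatment begins day 1, qd×5 or q4d(2,6). %ILS = (T/C − 1)×100 using median survival times of treated and control groups. Body weight recorded days 1 and 7.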

[4] = test system: Mus musculus; experiment: Antitumor activity against L1210 leukemia in mice (Average weight per mouse on day 1.) at the dose of 320 mg/kg
In short: (§4)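 Male B6D2F1J mice (5–9 per group) received 10^5 L1210 cells i.p. on day 0 and drug from day 1, given qd×5 or q4d(2,6). Vehicles were sterile water, 0.05 M potassium phosphate pH 7.4, or 0.4% Tween 80/0.5% CMC/0.9% benzyl alcohol/0.9% saline. Read-out is average body weight per mouse (g) on day 1.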

[5] = test system: Mus musculus; experiment: Antitumor activity against L1210 leukemia in mice (Percent increase in life span.) at the dose of 640 mg/kg
In short: (§5)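 Male B6D2F1J mice, groups of 5–9, inoculated ip with 10^5 L1210 cells on day 0. Dosing starts day 1 on a qd×5 or q4d(2,6) schedule. Vehicles are sterile water, pH 7.4 0.05 M potassium phosphate buffer, or 0.4% Tween 80/0.5% CMC/0.9% benzyl alcohol/0.9% saline. %ILS = (T/C − 1)×100 from median survival. Weights taken days 1 and 7.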

[6] = test system: Mus musculus; experiment: Antitumor activity against L1210 leukemia in mice (Average 7-day weight change) at the dose of 160 mg/kg; in short: as §1
[7] = test system: L1210; experiment: Growth inhibition of cultured L1210 mouse leukemia cells was determined; conditions: read-out: ID50 (the source's name)
In short: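 L1210 mouse leukemia cells in suspension in Eagle's MEM with 15% whole (non-dialyzed, non-heat-inactivated) fetal calf serum, antibiotics and 0.05 mM 2-mercaptoethanol, 37 °C, 5% CO2. Drugs in pH 7.4 phosphate buffer or Me2SO, generally 10^-7 to 10^-3 M. Coulter cell counts at 48 h; ID50 relative to untreated controls from dose–response curves, triplicate.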

[8] = test system: Mus musculus; experiment: Antitumor activity against L1210/ara-C leukemia in mice (Percent increase in life span.) at the dose of 320 mg/kg; in short: as §3
[9] = test system: Mus musculus; experiment: Antitumor activity against L1210/ara-C leukemia in mice (Average 7-day weight change (%)) at the dose of 80 mg/kg
In short: (§6)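 Male B6D2F1J mice (5–9 per group) were given 10^5 L1210/ara-C cells i.p. on day 0, with treatment from day 1 on qd×5 or q4d(2,6). Vehicles were sterile water, pH 7.4 0.05 M phosphate buffer, or a Tween 80/CMC/benzyl alcohol saline suspension. Weights were taken on days 1 and 7; change is expressed in g/mouse and as a percentage.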

[10] = test system: Mus musculus; experiment: Antitumor activity against L1210 leukemia in mice (Average weight per mouse on day 1.) at the dose of 160 mg/kg; in short: as §4
[11] = test system: Mus musculus; experiment: Antitumor activity against L1210/ara-C leukemia in mice (Average weight per mouse on day 1.) at the dose of 640 mg/kg; in short: as §2
[12] = test system: Mus musculus; experiment: Antitumor activity against L1210/ara-C leukemia in mice (Average 7-day weight change (%)) at the dose of 320 mg/kg; in short: as §6
[13] = test system: Mus musculus; experiment: Antitumor activity against L1210 leukemia in mice (Average weight per mouse on day 1.) at the dose of 80 mg/kg; in short: as §4
[14] = test system: Mus musculus; experiment: Antitumor activity against L1210/ara-C leukemia in mice (Average 7-day weight change (%)) at the dose of 160 mg/kg; in short: as §6
[15] = test system: B16; experiment: Growth inhibition of B16 mouse melanoma cells in culture was determined; conditions: read-out: ID50 (the source's name)
In short: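 B16 mouse melanoma monolayers in McCoy's 5A with 10% whole fetal calf serum, streptomycin and penicillin, 37 °C, 5% CO2. Drugs were dissolved in 0.05 M pH 7.4 potassium phosphate buffer or Me2SO and dosed at regularly spaced concentrations, generally 10^-7 to 10^-3 M. Cells were counted after 48 h; ID50 versus untreated controls was read from dose–response curves, triplicate.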

[16] = test system: Mus musculus; experiment: Antitumor activity against L1210/ara-C leukemia in mice (Average weight per mouse on day 1.) at the dose of 80 mg/kg; in short: as §2
[17] = test system: Mus musculus; experiment: Antitumor activity against L1210/ara-C leukemia in mice (Percent increase in life span.) at the dose of 160 mg/kg; in short: as §3
[18] = test system: Mus musculus; experiment: Antitumor activity against L1210 leukemia in mice (Average weight per mouse on day 1.) at the dose of 640 mg/kg; in short: as §4
[19] = test system: Mus musculus; experiment: Antitumor activity against L1210 leukemia in mice (Average 7-day weight change (%)) at the dose of 80 mg/kg; in short: as §1
[20] = test system: Mus musculus; experiment: Antitumor activity against L1210 leukemia in mice (Percent increase in life span.) at the dose of 320 mg/kg; in short: as §5
[21] = test system: Mus musculus; experiment: Antitumor activity against L1210/ara-C leukemia in mice (Average weight per mouse on day 1.) at the dose of 160 mg/kg; in short: as §2
[22] = test system: Mus musculus; experiment: Antitumor activity against L1210/ara-C leukemia in mice (Average 7-day weight change) at the dose of 160 mg/kg; in short: as §6
[23] = test system: Mus musculus; experiment: Antitumor activity against L1210 leukemia in mice (Percent increase in life span.) at the dose of 80 mg/kg; conditions: L1210, dose 80 mg/kg; in short: as §5
[24] = test system: Mus musculus; experiment: Antitumor activity against L1210 leukemia in mice (Percent increase in life span.) at the dose of 160 mg/kg; in short: as §5
[25] = test system: Mus musculus; experiment: Antitumor activity against L1210 leukemia in mice (Average 7-day weight change) at the dose of 640 mg/kg
In short: (§7)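 Male B6D2F1J mice in groups of five to nine were inoculated i.p. with 10^5 L1210 cells on day 0. Dosing began on day 1 on a qd×5 or q4d(2,6) schedule. The vehicle was sterile water, pH 7.4 0.05 M potassium phosphate buffer, or a saline suspension with 0.4% Tween 80, 0.5% CMC and 0.9% benzyl alcohol. Mice were weighed on days 1 and 7; read-out is average weight change per mouse.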

[26] = test system: Mus musculus; experiment: Antitumor activity against L1210/ara-C leukemia in mice (Average 7-day weight change) at the dose of 320 mg/kg; in short: as §6
[27] = test system: Mus musculus; experiment: Antitumor activity against L1210 leukemia in mice (Average 7-day weight change) at the dose of 320 mg/kg; in short: as §1
[28] = test system: Mus musculus; experiment: Antitumor activity against L1210/ara-C leukemia in mice (Percent increase in life span.) at the dose of 80 mg/kg; in short: as §3
[29] = test system: Mus musculus; experiment: Antitumor activity against L1210 leukemia in mice (Average 7-day weight change (%)) at the dose of 320 mg/kg; in short: as §1
[30] = test system: Mus musculus; experiment: Antitumor activity against L1210/ara-C leukemia in mice (Average 7-day weight change) at the dose of 80 mg/kg; in short: as §2
[31] = test system: Mus musculus; experiment: Antitumor activity against L1210/ara-C leukemia in mice (Average 7-day weight change (%)) at the dose of 640 mg/kg; in short: as §6
[32] = test system: Mus musculus; experiment: Antitumor activity against L1210 leukemia in mice (Average 7-day weight change (%)) at the dose of 160 mg/kg; in short: as §1
[33] = test system: Mus musculus; experiment: Antitumor activity against L1210 leukemia in mice (Average 7-day weight change) at the dose of 80 mg/kg; in short: as §7

CCCCOP(=O)(O)OC[C@H]1O[C@@H](n2ccc(N)nc2=O)[C@@H](O)[C@@H]1O
Weight change [1]: 1%
Weight change [2]: 0.2 g mouse-1
ILS at 640 mg/kg [3]: -13%
Average weight [4]: 22.4 g mouse-1
ILS at 640 mg/kg [5]: 87%
Weight change [6]: 1 g mouse-1
pIC50 [7]: 5.12
ILS at 320 mg/kg [8]: 0%
Weight change [9]: 13%
Average weight [10]: 23.6 g mouse-1
Average weight [11]: 22.6 g mouse-1
Weight change [12]: 5%
Average weight [13]: 22 g mouse-1
Weight change [14]: 16%
pIC50 [15]: 3.89
Average weight [16]: 23.4 g mouse-1
ILS at 160 mg/kg [17]: 0%
Average weight [18]: 22.8 g mouse-1
Weight change [19]: 10%
ILS at 320 mg/kg [20]: 87%
Average weight [21]: 22.2 g mouse-1
Weight change [22]: 3.6 g mouse-1
ILS at 80 mg/kg [23]: 37%
ILS at 160 mg/kg [24]: 50%
Weight change [25]: 0.2 g mouse-1
Weight change [26]: 1 g mouse-1
Weight change [27]: 0.6 g mouse-1
ILS at 80 mg/kg [28]: 0%
Weight change [29]: 3%
Weight change [30]: 3 g mouse-1
Weight change [31]: 0%
Weight change [32]: 4%
Weight change [33]: 2.6 g mouse-1
